Structures are written as SMILES. Calls of active or inactive are those of the source. No cut-off for these calls is given here.

Among the data in ChEMBL document CHEMBL4354873, “Rationally Designed Small-Molecule Inhibitors Targeting an Unconventional Pocket on the TLR8 Protein-Protein Interface” (J Med Chem, 2020) are inhibition values, retold here.

In assay [1] the target is T1, Toll-like receptor 7 (Homo sapiens) (UniProt Q9NYK1).
T1 sequence (whole entry): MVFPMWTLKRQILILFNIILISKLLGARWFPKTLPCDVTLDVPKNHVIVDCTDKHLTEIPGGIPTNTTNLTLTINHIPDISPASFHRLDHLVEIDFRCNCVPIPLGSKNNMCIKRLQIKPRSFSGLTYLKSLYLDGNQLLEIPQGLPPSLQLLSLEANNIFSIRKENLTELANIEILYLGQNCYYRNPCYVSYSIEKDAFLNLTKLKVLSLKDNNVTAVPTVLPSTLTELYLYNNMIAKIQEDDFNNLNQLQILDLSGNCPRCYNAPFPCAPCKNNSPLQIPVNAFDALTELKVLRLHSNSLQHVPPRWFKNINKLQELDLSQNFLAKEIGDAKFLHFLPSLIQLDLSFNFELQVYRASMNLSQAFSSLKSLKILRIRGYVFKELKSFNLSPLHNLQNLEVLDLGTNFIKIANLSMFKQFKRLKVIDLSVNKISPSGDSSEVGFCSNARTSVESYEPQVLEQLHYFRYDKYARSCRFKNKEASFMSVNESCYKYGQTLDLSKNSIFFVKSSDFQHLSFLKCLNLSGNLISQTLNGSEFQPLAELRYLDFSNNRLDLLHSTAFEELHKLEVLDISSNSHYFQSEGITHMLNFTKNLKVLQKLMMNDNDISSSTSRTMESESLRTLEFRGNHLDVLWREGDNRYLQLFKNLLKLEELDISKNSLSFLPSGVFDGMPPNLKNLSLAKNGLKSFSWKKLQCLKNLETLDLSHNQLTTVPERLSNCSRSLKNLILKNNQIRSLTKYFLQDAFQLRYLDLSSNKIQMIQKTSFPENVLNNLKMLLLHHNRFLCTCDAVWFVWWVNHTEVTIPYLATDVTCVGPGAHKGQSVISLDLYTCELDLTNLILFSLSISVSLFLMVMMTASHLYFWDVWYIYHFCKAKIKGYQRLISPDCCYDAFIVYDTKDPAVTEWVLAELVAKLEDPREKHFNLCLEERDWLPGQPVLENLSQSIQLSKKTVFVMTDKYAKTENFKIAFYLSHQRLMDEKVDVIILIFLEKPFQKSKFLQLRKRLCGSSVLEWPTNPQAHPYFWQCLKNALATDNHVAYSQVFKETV
As to the kind of experiment: Inhibition of human TLR7 expressed in HEK-Blue cells assessed as inhibition of R848-induced NF-kappaB activation at 20 uM measured after 24 hrs by quanti-blue based SEAP reporter gene assay. Type of assay: cell-based. In short, it runs like this:
(§1)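 HEK-Blue SEAP format: 4 × 10⁴ cells/well in DMEM with ligand plus compound, 24 h at 37 °C. Supernatant mixed with QUANTI-Blue up to 1 h, then A620 read. Ligands: Pam3CSK4 100 ng/mL (TLR1/2), Pam2CSK4 100 ng/mL (TLR2/6), poly(I:C) 5 µg/mL (TLR3), LPS 20 ng/mL (TLR4), flagellin 50 ng/mL (TLR5), R848 1 µg/mL (TLR7), R848 2 µg/mL (TLR8), ODN2006 0.5 µM (TLR9). Mean ± s.d.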

In assay [2] the target is T2, Toll-like receptor 8 (Homo sapiens) (UniProt Q9NR97).
T2 sequence (whole entry): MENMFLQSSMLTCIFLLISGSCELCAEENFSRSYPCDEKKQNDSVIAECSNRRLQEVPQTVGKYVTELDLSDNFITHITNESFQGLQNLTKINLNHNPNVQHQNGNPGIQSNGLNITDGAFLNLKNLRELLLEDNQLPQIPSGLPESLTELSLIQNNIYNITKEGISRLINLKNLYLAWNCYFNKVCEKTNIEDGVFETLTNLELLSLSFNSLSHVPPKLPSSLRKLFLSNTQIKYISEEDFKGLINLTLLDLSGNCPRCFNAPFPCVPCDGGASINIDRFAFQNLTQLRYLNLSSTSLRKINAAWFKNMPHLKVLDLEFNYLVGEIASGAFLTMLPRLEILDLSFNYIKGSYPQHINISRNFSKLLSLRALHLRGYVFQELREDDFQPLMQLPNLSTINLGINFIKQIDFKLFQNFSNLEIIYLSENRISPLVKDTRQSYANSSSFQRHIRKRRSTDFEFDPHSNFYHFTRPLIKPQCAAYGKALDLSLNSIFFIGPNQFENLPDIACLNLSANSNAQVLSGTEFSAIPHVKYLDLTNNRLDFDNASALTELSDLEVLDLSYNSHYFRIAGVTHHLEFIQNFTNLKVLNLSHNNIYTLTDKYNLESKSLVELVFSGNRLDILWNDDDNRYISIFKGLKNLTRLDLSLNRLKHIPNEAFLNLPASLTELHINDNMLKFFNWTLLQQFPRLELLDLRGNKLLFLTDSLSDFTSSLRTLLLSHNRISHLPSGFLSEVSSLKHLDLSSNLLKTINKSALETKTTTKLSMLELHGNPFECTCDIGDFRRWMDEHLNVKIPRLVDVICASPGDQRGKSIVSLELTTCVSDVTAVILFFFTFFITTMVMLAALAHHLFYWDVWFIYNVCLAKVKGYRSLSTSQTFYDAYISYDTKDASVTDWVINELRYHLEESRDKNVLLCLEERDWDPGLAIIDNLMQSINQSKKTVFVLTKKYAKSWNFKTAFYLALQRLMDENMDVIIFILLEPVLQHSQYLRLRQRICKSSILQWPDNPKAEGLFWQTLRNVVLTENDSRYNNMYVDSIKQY
As to the kind of experiment: Inhibition of TLR8 in human monocytes assessed as reduction in R848-induced TNFalpha production measured after 24 hrs by ELISA. Type of assay: cell-based. An outline of the steps:
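Human monocyte cell lines in RPMI 1640 with 10% FBS and 0.05 mM 2-mercaptoethanol, 1 × 10⁶/well, 24 h. After PBS washes, fresh RPMI added with R848 1 µg/mL and varying compound concentrations for 24 h. Supernatant TNF-α, IL-6 and IL-1β measured by ELISA.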

For assay [3], the target named is T2, Toll-like receptor 8 (Homo sapiens). As to the kind of experiment: Inhibition of R848 binding to human TLR8 ectodomain at 50 uM by isothermal titration calorimetry.
Assay [4] deals with Toll-like receptor 4 (Homo sapiens) (UniProt O00206). The assay can be described thus: Inhibition of human TLR4 expressed in HEK-Blue cells assessed as inhibition of LPS-induced NF-kappaB activation at 20 uM measured after 24 hrs by quanti-blue based SEAP reporter gene assay. Type of assay: cell-based. An outline of the steps: as §1
In general terms: In a reporter assay the amount or activity of a reporter protein is the signal.

Assay [5] deals with TLR2/TLR6 (Homo sapiens) (UniProt O60603+Q9Y2C9). The assay can be described thus: Inhibition of human TLR2/6 expressed in HEK-Blue cells assessed as inhibition of Pam2CSK4-induced NF-kappaB activation at 20 uM measured after 24 hrs by quanti-blue based SEAP reporter gene assay. Type of assay: cell-based. An outline of the steps:
as §1

Assay [6] deals with T2, Toll-like receptor 8 (Homo sapiens). As to the kind of experiment: Inhibition of TLR8 in human monocytes assessed as reduction in R848-induced phosphorylated IRAK4 expression measured after 2 hrs by Western blot analysis. Type of assay: cell-based. An outline of the steps:
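Monocyte cell lines, 2 × 10⁶/well, differentiated with PMA 100 ng/mL for 24 h. After washes, cells in unsupplemented RPMI received R848 1 µg/mL with varying compound concentrations for 2 h. Nuclear/cytoplasmic fractions extracted and resolved on 10% SDS-PAGE. Blots probed for p65, TRAF3 and p-IRAK4 (1:1000); lamin A/C (nuclear) and β-actin (cytoplasmic) as loading controls.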
On the technique in general: In western blotting, separated proteins are transferred to a membrane and probed.

Toll-like receptor 4 (Homo sapiens), sequence (O00206 whole entry): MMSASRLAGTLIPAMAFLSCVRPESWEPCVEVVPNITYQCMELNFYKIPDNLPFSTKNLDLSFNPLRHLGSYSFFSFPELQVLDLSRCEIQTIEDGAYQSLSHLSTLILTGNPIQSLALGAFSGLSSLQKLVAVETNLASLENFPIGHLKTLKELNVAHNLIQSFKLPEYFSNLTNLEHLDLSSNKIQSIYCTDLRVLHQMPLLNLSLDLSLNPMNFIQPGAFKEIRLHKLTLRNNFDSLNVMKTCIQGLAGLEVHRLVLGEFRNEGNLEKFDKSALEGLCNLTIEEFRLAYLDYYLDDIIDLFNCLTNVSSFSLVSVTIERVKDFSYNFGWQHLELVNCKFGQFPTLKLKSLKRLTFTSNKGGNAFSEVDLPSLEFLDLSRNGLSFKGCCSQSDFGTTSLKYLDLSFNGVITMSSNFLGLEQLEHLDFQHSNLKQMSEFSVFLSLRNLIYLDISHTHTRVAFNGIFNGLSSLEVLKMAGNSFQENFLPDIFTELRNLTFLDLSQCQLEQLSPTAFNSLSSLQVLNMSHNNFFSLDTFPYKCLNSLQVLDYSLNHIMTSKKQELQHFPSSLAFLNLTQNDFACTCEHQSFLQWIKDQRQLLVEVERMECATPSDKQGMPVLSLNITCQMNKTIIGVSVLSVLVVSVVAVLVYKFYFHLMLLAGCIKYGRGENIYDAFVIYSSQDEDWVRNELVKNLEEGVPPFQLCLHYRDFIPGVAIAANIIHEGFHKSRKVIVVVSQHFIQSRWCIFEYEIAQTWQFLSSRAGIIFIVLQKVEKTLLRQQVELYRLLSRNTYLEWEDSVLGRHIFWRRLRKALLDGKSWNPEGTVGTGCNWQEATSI

`CSc1nnc(CCCO)n1-c1cc(C)c(C)c(C)c1`: the inhibition entry in assay [1], in assay [4] and in assay [5] was “inactive” in each case. Moreover, the inhibition entry in assay [2] and in assay [6] was “Dose-dependent effect” throughout. The inhibition result in assay [3] is “Active”.
